Results taken from article PMC4203514 (Autophagy, 2014).
“Also recorded” adds a separate entry of the source. Like-named read-outs stand apart in the source and are kept apart here.

How the values were obtained:
[1] = tested on: patients with advanced solid tumors; experiment: Treatment-related adverse events by grade; format: in vivo, human
Outline: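 Patients who took at least one dose of the oral test compound, given with a dose-intense oral alkylating agent, were evaluable for toxicity. Adverse events were graded by NCI Common Toxicity Criteria v3.0, and haematological toxicities were attributed to the alkylating agent. Complete blood counts were done weekly for the first 6 wk and biweekly thereafter. Treatment ran in 28 d cycles.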

[2] = tested on: patients with advanced solid tumors; format: in vivo, human
Outline: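 Open-label single-institution 3 + 3 escalation of the oral test compound only, starting at 200 mg daily, split twice daily about 12 h apart above 200 mg, up to 1200 mg. A 14 d monotherapy run-in preceded an oral alkylating agent at 150 mg/m2 daily for 7 of 14 d, in 28 d cycles. DLT was any at least possibly related grade ≥ 3 event in the first 6 wk. MTD was ≤ 1/6 patients with DLT.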

[3] = tested on: patients with rheumatoid arthritis; details: 1200 mg/d HCQ (600 mg twice daily), after 6 wk; cited from earlier work
[4] = all patients (37 evaluable for toxicities)

SMILES: CCN(CCO)CCCC(C)Nc1ccnc2cc(Cl)ccc12 (stereo not drawn) [HCQ, hydroxychloroquine]
- Vomiting G1/G2 ([1]; HCQ 400 mg (n = 4) with TMZ): 3 (75) No. (%)
- Anorexia G1/G2 ([1]; HCQ 800 mg (n = 15) with TMZ): 5 (33) No. (%)
- Constipation G1/G2 ([1]; HCQ 800 mg (n = 15) with TMZ): 4 (27) No. (%)
- Diarrhea G1/G2 ([1]; HCQ 800 mg (n = 15) with TMZ): 2 (13) No. (%)
- Dyspepsia G1/G2 ([1]; HCQ 800 mg (n = 15) with TMZ): 1 (7) No. (%)
- Fatigue G1/G2 ([1]; HCQ 800 mg (n = 15) with TMZ): 7 (47) No. (%)
- Headaches G1/G2 ([1]; HCQ 800 mg (n = 15) with TMZ): 2 (13) No. (%)
- Leukopenia G3/G4 ([1]; HCQ 800 mg (n = 15) with TMZ): 1 (7) No. (%)
- Lymphopenia G1/G2 ([1]; HCQ 800 mg (n = 15) with TMZ): 3 (20) No. (%)
- Lymphopenia G3/G4 ([1]; HCQ 800 mg (n = 15) with TMZ): 1 (7) No. (%)
- Myalgias G1/G2 ([1]; HCQ 800 mg (n = 15) with TMZ): 1 (7) No. (%)
- Nausea G1/G2 ([1]; HCQ 800 mg (n = 15) with TMZ): 6 (40) No. (%)
- Neutropenia G3/G4 ([1]; HCQ 800 mg (n = 15) with TMZ): 2 (13) No. (%)
- Pruritus G1/G2 ([1]; HCQ 800 mg (n = 15) with TMZ): 1 (7) No. (%)
- Rash G1/G2 ([1]; HCQ 800 mg (n = 15) with TMZ): 2 (13) No. (%)
- Taste change G1/G2 ([1]; HCQ 800 mg (n = 15) with TMZ): 1 (7) No. (%)
- Thrombocytopenia G3/G4 ([1]; HCQ 800 mg (n = 15) with TMZ): 2 (13) No. (%)
- Vomiting G1/G2 ([1]; HCQ 800 mg (n = 15) with TMZ): 3 (20) No. (%)
- Abdominal pain G1/G2 ([1]; HCQ 1000 mg (n = 7) with TMZ): 2 (29) No. (%)
- Anemia G3/G4 ([1]; HCQ 1000 mg (n = 7) with TMZ): 1 (14) No. (%)
- Anorexia G1/G2 ([1]; HCQ 1000 mg (n = 7) with TMZ): 1 (14) No. (%)
- Constipation G1/G2 ([1]; HCQ 1000 mg (n = 7) with TMZ): 1 (14) No. (%)
- Diarrhea G1/G2 ([1]; HCQ 1000 mg (n = 7) with TMZ): 3 (43) No. (%)
- Dizziness G1/G2 ([1]; HCQ 1000 mg (n = 7) with TMZ): 1 (14) No. (%)
- Fatigue G1/G2 ([1]; HCQ 1000 mg (n = 7) with TMZ): 5 (71) No. (%)
- Headaches G1/G2 ([1]; HCQ 1000 mg (n = 7) with TMZ): 1 (14) No. (%)
- Lymphopenia G1/G2 ([1]; HCQ 1000 mg (n = 7) with TMZ): 1 (14) No. (%)
- Nausea G1/G2 ([1]; HCQ 1000 mg (n = 7) with TMZ): 5 (71) No. (%)
- Pruritus G1/G2 ([1]; HCQ 1000 mg (n = 7) with TMZ): 1 (14) No. (%)
- Rash G3/G4 ([1]; HCQ 1000 mg (n = 7) with TMZ): 1 (14) No. (%)
- Taste change G1/G2 ([1]; HCQ 1000 mg (n = 7) with TMZ): 1 (14) No. (%)
- Thrombocytopenia G1/G2 ([1]; HCQ 1000 mg (n = 7) with TMZ): 2 (29) No. (%)
- Vomiting G1/G2 ([1]; HCQ 1000 mg (n = 7) with TMZ): 2 (29) No. (%)
- Anemia G1/G2 ([1]; HCQ 1200 mg (n = 8) with TMZ): 1 (13) No. (%)
- Anorexia G1/G2 ([1]; HCQ 1200 mg (n = 8) with TMZ): 3 (38) No. (%)
- Bradycardia G1/G2 ([1]; HCQ 1200 mg (n = 8) with TMZ): 1 (13) No. (%)
- Constipation G1/G2 ([1]; HCQ 1200 mg (n = 8) with TMZ): 2 (25) No. (%)
- Diarrhea G1/G2 ([1]; HCQ 1200 mg (n = 8) with TMZ): 2 (25) No. (%)
- Fatigue G1/G2 ([1]; HCQ 1200 mg (n = 8) with TMZ): 7 (88) No. (%)
- Hypotension G1/G2 ([1]; HCQ 1200 mg (n = 8) with TMZ): 1 (13) No. (%)
- Lymphopenia G3/G4 ([1]; HCQ 1200 mg (n = 8) with TMZ): 1 (13) No. (%)
- Nausea G1/G2 ([1]; HCQ 1200 mg (n = 8) with TMZ): 4 (50) No. (%)
- Nausea G3/G4 ([1]; HCQ 1200 mg (n = 8) with TMZ): 1 (13) No. (%)
- Rash G1/G2 ([1]; HCQ 1200 mg (n = 8) with TMZ): 1 (13) No. (%)
- Thrombocytopenia G1/G2 ([1]; HCQ 1200 mg (n = 8) with TMZ): 1 (13) No. (%)
- Vomiting G1/G2 ([1]; HCQ 1200 mg (n = 8) with TMZ): 2 (25) No. (%)
- Vomiting G3/G4 ([1]; HCQ 1200 mg (n = 8) with TMZ): 1 (13) No. (%)
- ≥ grade 1 treatment-related anorexia [1, 4]: 35%
- ≥ grade 1 treatment-related constipation [1, 4]: 22%
- ≥ grade 1 treatment-related diarrhea [1, 4]: 24%
- ≥ grade 1 treatment-related fatigue [1, 4]: 97%
- ≥ grade 1 treatment-related nausea [1, 4]: 65%
- Maximum tolerated dose (MTD) ([2]; HCQ up to 1200 mg/d combined with dose-intense TMZ 150 mg/m^2 daily for 7/14 d): No maximal tolerated dose; also recorded: not reached
- Recommended phase II dose (RPTD) ([2]; combined with dose-intense TMZ, dose level 5): 600 mg twice daily
- Dose-limiting toxicity ([2]; dose level 1 (HCQ 200 mg/day), three patients): no dose-limiting toxicity (DLT) was observed
- Dose-limiting toxicity ([2]; dose level 2 (HCQ 400 mg/day)): no DLT observed
- Serious adverse event ([2]; dose level 3 (HCQ 400 mg twice daily), patient on sotalol, within 8 d, attributed to dehydration and not to the study drug): third-degree heart block
- Dose-limiting toxicity ([2]; dose level 4 (HCQ 1000 mg/day), none in 3 additional patients): one grade 3 rash
- Dose-limiting toxicity ([2]; dose level 5 (HCQ 1200 mg/d), first cycle, none in expanded cohort): one patient experienced grade 3 nausea and vomiting
- Dose-limiting toxicity as a single agent [3]: dose-limiting nausea
